Source: ChEMBL document CHEMBL4196105, “Discovery of β-Arrestin Biased Ligands of 5-HT7R” (J Med Chem, 2018)
pKi: −log10 of the molar value. Active and inactive are the calls of the source. The calls are words filed in the database; no cut-off is given here.

Tests used:
[1] = target: T1, 5-hydroxytryptamine receptor 2C (Homo sapiens, UniProt P28335); test: Displacement of [3H]LSD from human 5-HT2C receptor expressed in HEK cell membranes after 1.5 hrs by microbeta scintillation counting method
T1 sequence (P28335 whole entry): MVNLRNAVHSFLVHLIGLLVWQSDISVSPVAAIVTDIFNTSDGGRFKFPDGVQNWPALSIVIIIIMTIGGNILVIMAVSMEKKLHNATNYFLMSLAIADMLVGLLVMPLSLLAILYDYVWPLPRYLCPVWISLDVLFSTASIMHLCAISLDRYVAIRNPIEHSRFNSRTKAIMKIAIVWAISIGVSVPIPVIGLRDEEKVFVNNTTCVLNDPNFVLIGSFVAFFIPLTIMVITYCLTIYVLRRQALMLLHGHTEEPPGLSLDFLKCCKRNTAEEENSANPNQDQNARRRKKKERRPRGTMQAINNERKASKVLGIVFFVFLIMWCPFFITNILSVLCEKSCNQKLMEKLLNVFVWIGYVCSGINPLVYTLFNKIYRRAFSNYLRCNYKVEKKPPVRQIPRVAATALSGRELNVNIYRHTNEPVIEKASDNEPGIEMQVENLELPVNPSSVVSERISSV
Summary of the method: (§1)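 Radioligand binding performed by the NIMH Psychoactive Drug Screening Program. Crude membranes from cells expressing recombinant receptor, with [3H]LSD, in 50 mM Tris-HCl, 10 mM MgCl2, 1 mM EDTA, pH 7.4. Eleven test concentrations. Incubated 1.5 h at room temperature, protected from light. Filtered onto PEI-soaked GF/B filters, then scintillation counting. IC50 converted to Ki; at least three experiments in triplicate.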

[2] = target: T2, 5-hydroxytryptamine receptor 7 (Homo sapiens, UniProt P34969); test: Antagonist activity at human 5-HT7 receptor expressed in HEK293 cells assessed as inhibition of Gs protein-mediated cAMP accumulation by luminescence-based assay relative to SB269970; assay type: functional, cell-based
Summary of the method: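 HEK293 cells transiently transfected by calcium phosphate with human 5-HT7R and GloSensor-22F cAMP biosensor. After 5-6 h recovery, loaded with GloSensor reagent in HBSS/20 mM HEPES, pH 7.4. Test compounds at 0.01 nM-100 μM final; antagonist mode uses 5-HT stimulation. Luminescence read. Data normalised to 5-HT or SB269970 (100%) and vehicle (0%). Three experiments, at least triplicate.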

[3] = target: 5-hydroxytryptamine receptor 5A (Homo sapiens, UniProt P47898); test: Displacement of [3H]LSD from human 5-HT5A receptor expressed in HEK cell membranes after 1.5 hrs by microbeta scintillation counting method; summary of the method: as §1
[4] = target: T2, 5-hydroxytryptamine receptor 7; test: Antagonist activity at tTA containing TCS cleavage site-fused 5-HT7 receptor (unknown origin) expressed in tTA-dependent luciferase reporter/TEV-fused beta-arrestin2 expressing HTLA cells assessed as inhibition of 5-HT-induced beta-arrestin2 recruitment after 22 hrs by Tango assay; assay type: functional, cell-based
[5] = target: 5-hydroxytryptamine receptor 1E (Homo sapiens, UniProt P28566); test: Displacement of [3H]LSD from human 5-HT1E receptor expressed in HEK cell membranes after 1.5 hrs by microbeta scintillation counting method; summary of the method: as §1
[6] = target: T3, 5-hydroxytryptamine receptor 3A (Homo sapiens, UniProt P46098); test: Displacement of [3H]LSD from human 5-HT3 receptor expressed in HEK cell membranes after 1.5 hrs by microbeta scintillation counting method; summary of the method: as §1
T3 sequence (P46098 whole entry): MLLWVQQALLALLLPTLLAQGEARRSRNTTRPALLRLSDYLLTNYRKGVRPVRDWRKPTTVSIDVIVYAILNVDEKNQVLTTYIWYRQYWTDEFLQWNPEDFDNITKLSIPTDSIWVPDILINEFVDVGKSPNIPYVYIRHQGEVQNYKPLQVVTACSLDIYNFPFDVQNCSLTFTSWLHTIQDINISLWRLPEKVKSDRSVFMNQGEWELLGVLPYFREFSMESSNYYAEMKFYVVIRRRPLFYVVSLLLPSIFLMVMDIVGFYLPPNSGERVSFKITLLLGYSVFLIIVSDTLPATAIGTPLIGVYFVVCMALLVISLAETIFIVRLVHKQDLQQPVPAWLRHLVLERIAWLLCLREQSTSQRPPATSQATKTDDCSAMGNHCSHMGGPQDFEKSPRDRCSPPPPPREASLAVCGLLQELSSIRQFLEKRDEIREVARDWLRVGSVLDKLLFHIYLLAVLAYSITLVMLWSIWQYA

Homo sapiens [7] = species on record: Homo sapiens; test: Selectivity index, ratio of Ki for human 5-HT6 receptor to Ki for human 5-HT7 receptor
Summary of the method: (§2)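 Selectivity index taken as Ki at the other 5-HT receptor subtype divided by Ki at 5-HT7R, each from [3H]LSD membrane binding run by the NIMH PDSP. Ki values are means of at least three experiments in triplicate.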

[8] = target: 5-hydroxytryptamine receptor 2B (Homo sapiens, UniProt P41595); test: Displacement of [3H]LSD from human 5-HT2B receptor expressed in HEK cell membranes after 1.5 hrs by microbeta scintillation counting method
[9] = target: T2, 5-hydroxytryptamine receptor 7; test: Agonist activity at tTA containing TCS cleavage site-fused 5-HT7 receptor (unknown origin) expressed in tTA-dependent luciferase reporter/TEV-fused beta-arrestin2 expressing HTLA cells assessed as induction of beta-arrestin2 recruitment after 22 hrs by Tango assay relative to 5-HT; assay type: functional, cell-based
Summary of the method: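 HTLA cells (HEK293 stably expressing tTA-dependent luciferase reporter and β-arrestin2-TEV) transiently transfected with 5-HT7R-TCS-tTA. Plated in 1% dialysed FBS medium for 6 h, then given test compounds at 0.01 nM-100 μM final, about 22 h. Antagonist mode adds 1 μM 5-HT. BrightGlo luminescence read. Normalised to 5-HT (100%) and vehicle (0%). Three experiments, at least triplicate.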

[10] = target: 5-hydroxytryptamine receptor 1B (Homo sapiens, UniProt P28222); test: Displacement of [3H]LSD from human 5-HT1B receptor expressed in HEK cell membranes after 1.5 hrs by microbeta scintillation counting method; summary of the method: as §1
[11] = target: T4, 5-hydroxytryptamine receptor 1A (Homo sapiens, UniProt P08908); test: Displacement of [3H]LSD from human 5-HT1A receptor expressed in HEK cell membranes after 1.5 hrs by microbeta scintillation counting method; summary of the method: as §1
T4 sequence (P08908 whole entry): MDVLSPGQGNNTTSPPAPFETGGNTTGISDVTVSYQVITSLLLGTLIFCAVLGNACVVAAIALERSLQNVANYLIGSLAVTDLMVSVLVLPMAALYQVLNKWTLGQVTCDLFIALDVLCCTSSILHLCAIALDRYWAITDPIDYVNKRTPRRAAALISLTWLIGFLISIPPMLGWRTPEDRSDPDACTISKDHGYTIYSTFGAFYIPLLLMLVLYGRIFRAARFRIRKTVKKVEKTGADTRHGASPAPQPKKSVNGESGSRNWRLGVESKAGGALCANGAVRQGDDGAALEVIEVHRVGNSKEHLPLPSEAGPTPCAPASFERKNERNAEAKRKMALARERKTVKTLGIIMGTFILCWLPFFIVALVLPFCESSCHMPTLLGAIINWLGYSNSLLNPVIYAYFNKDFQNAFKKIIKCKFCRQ

Homo sapiens [12] = species on record: Homo sapiens; test: Selectivity index, ratio of Ki for human 5-HT1E receptor to Ki for human 5-HT7 receptor; summary of the method: as §2
Homo sapiens [13] = species on record: Homo sapiens; test: Selectivity index, ratio of Ki for human 5-HT2C receptor to Ki for human 5-HT7 receptor; summary of the method: as §2

5-hydroxytryptamine receptor 1B, sequence (P28222 whole entry): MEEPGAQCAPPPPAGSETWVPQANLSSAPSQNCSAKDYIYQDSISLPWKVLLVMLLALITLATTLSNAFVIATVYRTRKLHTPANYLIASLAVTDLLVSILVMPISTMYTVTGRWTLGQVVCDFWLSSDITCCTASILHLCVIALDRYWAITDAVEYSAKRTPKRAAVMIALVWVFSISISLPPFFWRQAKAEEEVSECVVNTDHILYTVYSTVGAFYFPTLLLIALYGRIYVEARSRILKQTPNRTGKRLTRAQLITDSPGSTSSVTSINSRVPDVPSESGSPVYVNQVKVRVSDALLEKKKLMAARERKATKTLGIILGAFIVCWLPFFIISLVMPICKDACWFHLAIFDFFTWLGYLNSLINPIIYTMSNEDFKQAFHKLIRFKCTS
5-hydroxytryptamine receptor 1E, sequence (P28566 whole entry): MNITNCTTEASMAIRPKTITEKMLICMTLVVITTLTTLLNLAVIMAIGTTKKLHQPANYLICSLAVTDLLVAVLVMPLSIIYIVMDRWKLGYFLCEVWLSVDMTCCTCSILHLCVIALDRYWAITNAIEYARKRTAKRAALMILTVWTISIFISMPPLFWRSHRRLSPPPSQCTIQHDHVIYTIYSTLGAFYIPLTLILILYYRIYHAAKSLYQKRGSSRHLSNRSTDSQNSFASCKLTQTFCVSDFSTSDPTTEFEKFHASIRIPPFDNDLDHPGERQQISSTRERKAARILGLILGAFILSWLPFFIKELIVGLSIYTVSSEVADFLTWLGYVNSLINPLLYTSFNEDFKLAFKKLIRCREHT
T2 sequence (P34969 whole entry): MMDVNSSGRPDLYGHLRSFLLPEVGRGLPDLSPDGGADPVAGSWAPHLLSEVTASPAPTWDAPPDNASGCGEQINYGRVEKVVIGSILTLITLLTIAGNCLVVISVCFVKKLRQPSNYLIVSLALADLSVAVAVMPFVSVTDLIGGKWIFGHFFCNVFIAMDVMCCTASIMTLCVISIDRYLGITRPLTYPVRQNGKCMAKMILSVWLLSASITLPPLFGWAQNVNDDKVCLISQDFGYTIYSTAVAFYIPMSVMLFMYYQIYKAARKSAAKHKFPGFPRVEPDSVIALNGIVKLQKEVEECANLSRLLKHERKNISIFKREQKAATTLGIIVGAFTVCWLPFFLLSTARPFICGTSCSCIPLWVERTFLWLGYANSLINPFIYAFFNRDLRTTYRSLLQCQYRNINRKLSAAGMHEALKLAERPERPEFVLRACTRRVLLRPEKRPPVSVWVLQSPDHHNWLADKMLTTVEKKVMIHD
5-hydroxytryptamine receptor 5A, sequence (P47898 whole entry, the tested form may be a part): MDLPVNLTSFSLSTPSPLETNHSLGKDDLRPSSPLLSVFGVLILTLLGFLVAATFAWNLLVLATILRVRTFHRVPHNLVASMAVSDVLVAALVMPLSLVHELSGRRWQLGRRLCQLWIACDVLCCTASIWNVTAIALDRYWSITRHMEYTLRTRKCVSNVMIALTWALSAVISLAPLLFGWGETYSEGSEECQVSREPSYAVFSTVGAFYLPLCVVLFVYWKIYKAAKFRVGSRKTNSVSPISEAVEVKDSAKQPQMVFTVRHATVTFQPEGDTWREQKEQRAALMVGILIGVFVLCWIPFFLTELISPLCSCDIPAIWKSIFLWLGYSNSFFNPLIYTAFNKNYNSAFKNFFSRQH
5-hydroxytryptamine receptor 2B, sequence (P41595 whole entry, the tested form may be a part): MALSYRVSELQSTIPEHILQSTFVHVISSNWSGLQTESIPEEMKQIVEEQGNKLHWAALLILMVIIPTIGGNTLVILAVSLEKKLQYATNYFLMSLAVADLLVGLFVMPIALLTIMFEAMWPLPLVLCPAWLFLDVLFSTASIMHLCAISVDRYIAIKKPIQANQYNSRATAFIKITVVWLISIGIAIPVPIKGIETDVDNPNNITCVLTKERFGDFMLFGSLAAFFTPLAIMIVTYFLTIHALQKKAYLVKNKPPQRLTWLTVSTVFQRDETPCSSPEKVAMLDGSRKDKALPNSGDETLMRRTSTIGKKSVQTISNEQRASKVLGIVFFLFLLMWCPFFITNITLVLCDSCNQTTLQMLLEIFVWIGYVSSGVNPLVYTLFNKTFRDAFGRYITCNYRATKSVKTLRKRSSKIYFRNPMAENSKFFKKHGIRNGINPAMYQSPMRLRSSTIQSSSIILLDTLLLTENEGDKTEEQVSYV

| pKi [1] | Imax [2] [%] | pKi [3] | inhibition [4] | pKi [5] | pKi [6] | Ratio Ki (Homo sapiens [7]) | pKi [8] | Emax [9] [%] | pKi [10] | pKi [11] | Ratio Ki (Homo sapiens [12]) | Ratio Ki (Homo sapiens [13]) | Compound |
| --- | --- | --- | --- | --- | --- | --- | --- | --- | --- | --- | --- | --- | --- |
| 6.70 | 98.4 | < 5.00 | inactive | 6.10 | < 5.00 | 4 | 7.01 | 53.9 | < 5.00 | 5.73 | 7.6 | 1.9 | Fc1ccc(-c2n[nH]c3c2CCNCC3)cc1 |
| 7.70 | 95.8 | 5.95 | inactive | 5.75 | 6.38 | 30.8 | 6.82 | 40.3 | < 5.00 | < 5.00 | 112 | 1.3 | Cc1ccc(-c2noc3c2CCNCC3)cc1 |

| Compound | pKi [1] | Imax [2] [%] | pKi [3] | inhibition [4] | pKi [5] | pKi [6] | Ratio Ki (Homo sapiens [7]) | pKi [8] | Emax [9] [%] | pKi [10] | pKi [11] | Ratio Ki (Homo sapiens [12]) | Ratio Ki (Homo sapiens [13]) |
| --- | --- | --- | --- | --- | --- | --- | --- | --- | --- | --- | --- | --- | --- |
| Clc1ccc(-c2n[nH]c3c2CCNCC3)cc1 | 6.10 | 94.8 | < 5.00 | inactive | 5.86 | < 5.00 | 8.3 | 7.00 | 62.8 | < 5.00 | < 5.00 | 45.5 | 26.6 |
